Only some compounds are listed: those with a hit (about 2% of all), similar ones and a draw of the others.
TAG inh: triacylglycerol accumulation inhibition. AID 651582. 230,000 compounds, 0.66% hits. H9c2 cells, Nile Red lipid (TAG) fluorescence; cells loaded with 200 µM oleic acid. inhibition, % at 12.5 µM;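 active = pattern-corrected inhibition of lipid staining of at least 50% with the nuclear-stain viability signal not falling by more than 50%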;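 also: 0% = DMSO wells and 100% = triacsin C control wells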
B2AR ag: agonists of human beta-2 adrenergic receptor inducing internalization | response, % (concentration not given with the values) | 340,000 compounds, 0.43% hits | Am2.2-beta2AR cells, FAP receptor internalization, flow cytometry | P07550;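 active = response above a set limit, near 3 SD of response in nonfluorescent compounds, cut at about 42% in these data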
Target sequence (P07550 whole entry, looked up): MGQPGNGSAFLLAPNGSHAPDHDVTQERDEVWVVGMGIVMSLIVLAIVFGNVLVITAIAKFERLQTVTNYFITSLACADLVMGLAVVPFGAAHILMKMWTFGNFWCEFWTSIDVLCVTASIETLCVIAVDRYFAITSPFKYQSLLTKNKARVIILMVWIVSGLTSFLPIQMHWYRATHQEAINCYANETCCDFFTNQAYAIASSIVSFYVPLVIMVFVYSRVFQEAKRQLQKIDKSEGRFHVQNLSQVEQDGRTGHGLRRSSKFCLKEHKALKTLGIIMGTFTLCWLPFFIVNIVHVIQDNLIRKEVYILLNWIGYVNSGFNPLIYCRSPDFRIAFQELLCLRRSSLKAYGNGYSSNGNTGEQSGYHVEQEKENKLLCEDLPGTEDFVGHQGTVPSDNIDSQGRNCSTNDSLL
GRK2 aptamer HTS: human GRK2 inhibition via aptamer displacement; P25098; 330,000 compounds, 0.59% hits; inhibition of aptamer binding, % at 10 µM; bead flow cytometry, FAM-aptamer displacement from GRK2; AID 488847;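 active = inhibition of aptamer binding above 40%, roughly 3 SD of noise, on plates passing a quality check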;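 also: median bead fluorescence of bound FAM aptamer so fluorescent compounds give negative values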
NTR1 agonist: activates human neurotensin receptor 1; P30989; NTR1-U2OS beta-arrestin-GFP spot imaging, agonist mode; activation, % at 20 µM; 330,000 compounds, 0.17% hits;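 active = activation at or above 40% of the spot to cytoplasm intensity ratio, with at least 20 cells analyzed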;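 also: 0% = DMSO without peptide and 100% = 100 nM NTR1 peptide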
Lipid droplet: modulators of hepatic lipid droplet formation. AID 1656. 240,000 compounds, 0.4% hits. AML12 mouse hepatocytes, oleate lipid droplets, BODIPY imaging. inhibition, % at 6.5 µM;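 active = lipid droplet intensity inhibited by at least 50%, with more than 500 cells counted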
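Test system: AML12 mouse liver cells; schedule: overnight exposure; technique: high-content imaging of BODIPY-stained droplets and DAPI nuclei; read-out: % inhibition of corrected integrated BODIPY droplet signal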
Arr AP2 block: inhibitors of human beta-arrestin and AP2 interaction; FITC-arrestin peptide / GST-AP2 beads, flow cytometry; AP2 beta2 appendage carries R879A mutation; inhibition, % at 10 µM; 340,000 compounds, 0.31% hits; AID 504490;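 active = inhibition above a set limit, near 3 SD of compounds lacking own fluorescence, cut at about 54% in these data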;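 also: plate controls were DMSO wells for no effect and 5 µM unlabelled arrestin peptide for full effect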
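Material – GST-tagged AP2 beta2-adaptin appendage (R879A) on 4 µm glutathione beads · Probe or stimulus – fluorescein-tagged arrestin peptide at 50 nM final · Timing – 12 min plus 1 h, RT · Detection – bead flow cytometry, FITC channel · Read-out basis – inhibition as reduced fluorescein signal on beads, percent · Medium – PBS plus Tween 20 (0.05%) and BSA (0.1%)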
GRK2 CP1: confirmation of human GRK2 inhibitors displacing RNA aptamer; shares compounds with GRK2 aptamer HTS; aptamer displacement, % at 10 µM; 2,000 compounds, 4% hits; bead-bound GRK2, FAM-aptamer displacement, flow cytometry; AID 504451;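 active = aptamer displacement above 40%, near three times the noise of non-fluorescent compounds, on plates passing quality checks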;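 also: negative values mostly reflect intrinsic compound fluorescence rather than true enhancement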
Aptamer quench: counter-screen for GRK2 aptamer inhibitors: fluorescent aptamer quenchers; shares compounds with GRK2 aptamer HTS; Fluorescent RNA aptamer beads, quenching, flow cytometry; hits give high values; fluorescence change (kMESF span), kMESF (no concentration beside the values); 110 tested, under 10 active; AID 504521;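 active = compounds whose bead fluorescence drops by more than 37 kMESF across the dose range, marking them as dye quenchers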
FAM quench CP1: aptamer fluorescence quenching in GRK2 counter-screen; shares compounds with GRK2 aptamer HTS; Carboxyfluorescein RNA aptamer on beads, flow cytometry quenching; hits give low values; fluorescence response (% of DMSO), % at 10 µM; 2,000 tested, under 10 active; AID 504580;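 active = compounds that quench the bead-bound fluorescent RNA probe, cutting fluorescence to under half of the solvent control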;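 also: counterscreen run without GRK2 so only probe quenching by compound is measured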
GRK2 confirm 2: human GRK2 inhibition confirmation, cherry pick 2; 360 tested, under 10 active; AID 504782; inhibition of aptamer binding, % at 10 µM; bead-bound GRK2, FAM-aptamer displacement, flow cytometry; shares compounds with GRK2 aptamer HTS;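 active = inhibition of aptamer binding above 40%, about triple the noise seen with nonglowing compounds, on plates passing quality control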;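 also: negative values mostly come from compounds that fluoresce themselves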
FAM quench SP: aptamer fluorescence quenching in GRK2 counter-screen; 360 tested, under 10 active; shares compounds with GRK2 aptamer HTS; carboxyfluorescein RNA aptamer beads, flow cytometry quenching; hits give low values; AID 588494; fluorescence response vs DMSO, % at 10 µM;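 active = response vs DMSO under 50%, meaning signal dropped by over half, treated as fluorescence quencher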;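 also: labelled aptamer on streptavidin beads without GRK2 as a quench counter-screen; 100% = bead fluorescence of DMSO wells and lower means quenching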
Numbers without * were called inactive.

For Cn1ccnc1C(OC(=O)c1ccccc1)C(F)(F)F (configuration not stated) the results were B2AR ag -2.3, GRK2 aptamer HTS 6.0, NTR1 agonist -0.4, Lipid droplet 0.8, Arr AP2 block -9.0, GRK2 CP1 2.4 and FAM quench CP1 94.3.
`Cc1csc(NC(=O)CSc2nc3nc(C)cc(C)n3n2)n1` gave TAG inh -1.6, B2AR ag -9.4, GRK2 aptamer HTS 0.0, NTR1 agonist 2.7 and Arr AP2 block -3.7.
`COc1ccc(C(=S)Nc2ccc(C)cc2)cc1` gave TAG inh -6.2, B2AR ag -16.6, GRK2 aptamer HTS 100.0*, NTR1 agonist -0.1, Arr AP2 block -3.6, GRK2 CP1 -2.0 and FAM quench CP1 98.3.
CCC(C)NC(=O)NC(=O)CSc1nnc(-c2ccccc2F)n1C1CC1 (configuration not stated) was read as B2AR ag 4.9, GRK2 aptamer HTS 49.0*, NTR1 agonist -0.8, Lipid droplet 2.3, Arr AP2 block -13.8, GRK2 CP1 0.9 and FAM quench CP1 105.7.
Screening COc1cccc(CC2(CO)CCCN(Cc3cn[nH]c3-c3ccccc3)C2)c1 (configuration not stated) returned TAG inh -15.6, B2AR ag 2.4, GRK2 aptamer HTS 99.0*, NTR1 agonist 0.0, Lipid droplet -8.0, Arr AP2 block -2.6, GRK2 CP1 -3.4 and FAM quench CP1 101.7.
O=C(Cn1cnc2c(nnn2Cc2ccccc2F)c1=O)OCc1ccccc1 was read as B2AR ag 11.7, GRK2 aptamer HTS 82.0*, NTR1 agonist 1.1, Arr AP2 block -8.4, GRK2 CP1 3.5 and FAM quench CP1 91.4.
For CCc1nnc(NC(=O)CCS(=O)(=O)c2ccc(C)cc2)s1 the results were TAG inh -3.3, B2AR ag -11.4, GRK2 aptamer HTS 0.0, NTR1 agonist -1.2, Arr AP2 block 28.4, GRK2 CP1 6.7 and FAM quench CP1 99.1.
Screening COc1ccc(/C=C2\COc3ccccc3C2=O)cc1OC returned B2AR ag 11.5, GRK2 aptamer HTS 0.0, NTR1 agonist 21.9, Lipid droplet -5.4 and Arr AP2 block -14.9.
`Cc1oc(-c2cccc(Cl)c2)nc1CN1CCCC(C(=O)NCc2ccco2)C1` (configuration not stated) gave B2AR ag -13.7, GRK2 aptamer HTS 0.0, NTR1 agonist 0.5, Arr AP2 block 1.8, GRK2 CP1 0.5 and FAM quench CP1 101.4.
Screening COc1ccccc1-c1ccc(Nc2cccc(C(C)=O)c2)nn1 returned B2AR ag 1.2, GRK2 aptamer HTS 2.0, NTR1 agonist 0.8, Lipid droplet -3.1, Arr AP2 block 2.4, GRK2 CP1 -7.8 and FAM quench CP1 103.3.
`Cc1oc(-c2ccc(Cl)cc2)nc1CN1CCCC(C(=O)NCc2cccnc2)C1` (configuration not stated) gave TAG inh 0.5, B2AR ag -3.9, GRK2 aptamer HTS 0.0, NTR1 agonist 3.4, Arr AP2 block -6.3, GRK2 CP1 -1.8, Aptamer quench 3.4 and FAM quench CP1 100.4.
Cc1occc1C(=O)NCc1cccc(CNC(=O)c2ccoc2C)c1 was read as TAG inh -11.4, B2AR ag 6.0, GRK2 aptamer HTS 47.0*, NTR1 agonist -1.9, Lipid droplet -10.3, Arr AP2 block -2.1, GRK2 CP1 -0.1 and FAM quench CP1 98.2.
